Laboratory results: ChEMBL document CHEMBL1156979, “The impact of polyether chain length on the iron clearing efficiency and physiochemical properties of desferrithiocin analogues” (J Med Chem, 2010)
Active and inactive are the calls of the source. The calls are words filed in the database; no cut-off is given here.

Key:
Sapajus apella [1] = test: Iron-clearing efficiency in iron-overloaded Cebus apella at 75 umol/kg, po measured daily once for 2 days by flame absorption spectroscopy relative to control; type: functional
In short: (§1)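 Iron-overloaded Cebus apella (3.5–4 kg; iv iron dextran to about 500 mg Fe/kg, ≥60 days before use) dosed orally at 75 μmol/kg, by gavage as monosodium salt (1 equiv NaOH in distilled water) or in capsules. Feces and urine collected every 24 h from 4 days pre-drug to 5 days post-drug; iron by flame absorption spectroscopy. ICE = 2-day post-drug iron minus 4-day baseline average, divided by theoretical output (2:1 ligand:iron); percent. Performance ratio = mean primate ICE/rodent ICE.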

Rattus norvegicus [2] = test: Iron-clearing efficiency in non-iron-overloaded and bile duct-cannulated Sprague-Dawley rat assessed as bile iron excretion at 300 umol/kg, po after 24 hrs relative to control; type: functional
In short: (§2)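 Non-iron-overloaded male Sprague-Dawley rats (400–450 g), bile duct-cannulated, given a single oral dose of 300 μmol/kg, either by gavage as monosodium salt or in capsules. Bile was collected at 3 h intervals for up to 48 h and urine every 24 h. Iron was measured by flame absorption spectroscopy. ICE = 24-h iron excretion of treated rats minus controls, divided by theoretical output (2:1 ligand:iron); percent. Mean ± SEM; one-tailed t-test.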

Rattus norvegicus [3] = test: Iron-clearing efficiency in non-iron-overloaded and bile duct-cannulated Sprague-Dawley rat assessed as time required to maximum bile iron excretion at 300 umol/kg, po; type: functional; in short: as §2
Rattus norvegicus [4] = test: Iron-clearing efficiency in non-iron-overloaded and bile duct-cannulated Sprague-Dawley rat assessed as urine iron excretion at 300 umol/kg, po after 24 hrs relative to control; type: functional
Sapajus apella [5] = test: Iron-clearing efficiency in iron-overloaded Cebus apella assessed as urine iron excretion at 75 umol/kg, po measured daily once for 5 days by lame absorption spectroscopy relative to control; type: functional
[6] = Ratio of iron-clearing efficiency in iron-overloaded Cebus apella at 75 umol/kg, po to iron-clearing efficiency in non-iron-overloaded and bile duct-cannulated Sprague-Dawley rat at 300 umol/kg, po; type: functional, organism-based; in short: as §1
Rattus norvegicus [7] = test: Iron-clearing efficiency in non-iron-overloaded and bile duct-cannulated Sprague-Dawley rat assessed as bile iron excretion at 300 umol/kg, po up to 24 hrs; type: functional, organism-based; in short: as §2
Rattus norvegicus [8] = test: Iron-clearing efficiency in non-iron-overloaded and bile duct-cannulated Sprague-Dawley rat at 300 umol/kg, po after 24 hrs relative to control; type: functional; in short: as §2
Sapajus apella [9] = test: Iron-clearing efficiency in iron-overloaded Cebus apella assessed as feces iron excretion at 75 umol/kg, po measured daily once for 5 days by lame absorption spectroscopy relative to control; type: functional
Sapajus apella [10] = test: Iron-clearing efficiency in iron-overloaded Cebus apella assessed as urine iron excretion at 150 umol/kg, po measured daily once for 5 days by lame absorption spectroscopy relative to control; type: functional
Sapajus apella [11] = test: Iron-clearing efficiency in iron-overloaded Cebus apella assessed as feces iron excretion at 150 umol/kg, po measured daily once for 5 days by lame absorption spectroscopy relative to control; type: functional
Rattus norvegicus [12] = test: Iron-clearing efficiency in non-iron-overloaded and bile duct-cannulated Sprague-Dawley rat assessed as complete bile iron excretion at 300 umol/kg, po; type: functional; in short: as §2
Sapajus apella [13] = test: Iron-clearing efficiency in iron-overloaded Cebus apella at 150 umol/kg, po measured daily once for 2 days by flame absorption spectroscopy relative to control; type: functional
[14] = Ratio of iron-clearing efficiency in iron-overloaded Cebus apella to iron-clearing efficiency in non-iron-overloaded Sprague-Dawley rat at 150 umol/kg, po; type: functional
Rattus norvegicus [15] = test: Iron-clearing efficiency in non-iron-overloaded and bile duct-cannulated Sprague-Dawley rat assessed as urine iron excretion at 150 umol/kg, po after 24 hrs relative to control; type: functional
[16] = Octanol-water partition coefficient, log P in Tris buffer at pH 7.4 by shake flask method; type: physicochemical
In short: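 Octanol/water partition was measured at pH 7.4 (Tris buffer) by the shake-flask direct method. The fraction of drug in octanol is expressed as log P_app.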

Rattus norvegicus [17] = test: Iron-clearing efficiency in non-iron-overloaded and bile duct-cannulated Sprague-Dawley rat assessed as bile iron excretion at 150 umol/kg, po after 24 hrs relative to control; type: functional
Rattus norvegicus [18] = test: Iron-clearing efficiency in non-iron-overloaded and bile duct-cannulated Sprague-Dawley rat at 150 umol/kg, po after 24 hrs relative to control; type: functional

Structure (SMILES)	Activity (Sapajus apella [1])	Time (Rattus norvegicus [3])	Activity (Sapajus apella [5])	Activity (Sapajus apella [9])	Activity (Sapajus apella [10])	Activity (Sapajus apella [11])	Activity (Sapajus apella [13])	also measured
COCCOCCOCCOCCOc1ccc(C2=N[C@@](C)(C(=O)[O-])CS2)c(O)c1.[Na+]	9.8%	6 h	48%	52%	–	–	–	Activity (Rattus norvegicus [2]): 99%; Activity (Rattus norvegicus [4]): 1%; Ratio [6]: 0.8; Activity (Rattus norvegicus [7]): Active; Activity (Rattus norvegicus [8]): 12%
C[C@]1(C(=O)[O-])CSC(c2ccc(O)cc2O)=N1.[Na+] [DEFERITRIN SODIUM]	–	3 h	–	–	12%	88%	16.8%	Time (Rattus norvegicus [12]): 9 h
C[C@]1(C(=O)O)CSC(c2ncccc2O)=N1 [DESFERRITHIOCIN]	–	–	–	–	22%	78%	16.1%	Ratio [14]: 2.9; Activity (Rattus norvegicus [15]): 7%; logD [16]: -1.77; Activity (Rattus norvegicus [17]): 93%; Activity (Rattus norvegicus [18]): 5.5%
COCCOCCOc1ccc(C2=N[C@@](C)(C(=O)[O-])CS2)c(O)c1.[Na+]	26.3%	–	7%	83%	–	–	–	–
COc1ccc(C2=N[C@@](C)(C(=O)[O-])CS2)c(O)c1.[Na+]	–	–	–	–	9%	91%	24.4%	–
